Assay results taken from ChEMBL document CHEMBL1133188, “Discovery of novel, potent, and selective small-molecule CCR5 antagonists as anti-HIV-1 agents: synthesis and biological evaluation of anilide derivatives with a quaternary ammonium moiety” (J Med Chem, 2000).

Assays:
[1] = biological target: C-C chemokine receptor type 5 (Homo sapiens, UniProt P51681); experiment: Inhibitory effect on Chemokine binding to C-C chemokine receptor type 5 using [125I]RANTES
How it was run: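 CHO/CCR5 cells (5 × 10⁴ cells/100 μL) cultured 24 h at 37 °C, then medium replaced with Ham's F-12 binding buffer containing 20 mM Hepes and 0.5% BSA, pH 7.2. Binding with [125I]RANTES (2000 Ci/mmol) plus graded compound concentrations, room temperature, 40 min. Free ligand removed by washing with cold PBS; cell-bound radioactivity counted. IC50 = 50% inhibition of binding; means of duplicate separate experiments (one compound triplicate).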

[2] = biological target: T1, C-C chemokine receptor type 1 (Homo sapiens, UniProt P32246); experiment: Inhibitory effect on the binding of [125I]RANTES to C-C chemokine receptor type 1-expressing CHO cells; format: cell-based
T1 sequence (P32246 whole entry): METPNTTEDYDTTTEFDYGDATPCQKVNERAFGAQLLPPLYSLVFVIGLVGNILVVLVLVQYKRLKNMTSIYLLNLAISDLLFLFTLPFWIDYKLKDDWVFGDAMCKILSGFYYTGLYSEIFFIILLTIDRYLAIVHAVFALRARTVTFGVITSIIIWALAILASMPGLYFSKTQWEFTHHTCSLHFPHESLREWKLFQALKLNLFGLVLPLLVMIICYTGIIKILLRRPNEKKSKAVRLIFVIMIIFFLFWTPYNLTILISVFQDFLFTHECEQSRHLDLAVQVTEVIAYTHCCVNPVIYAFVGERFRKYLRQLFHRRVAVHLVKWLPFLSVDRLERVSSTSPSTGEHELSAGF
How it was run: (§1)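 Whole-cell radioligand binding on CHO cells expressing CCR1 ([125I]RANTES), CCR3 ([125I]eotaxin) or CCR4 ([125I]TARC). Cells were seeded and cultured 24 h at 37 °C. Binding ran in Ham's F-12 with 20 mM Hepes and 0.5% BSA, pH 7.2, at room temperature for 40 min with graded compound. After a cold-PBS wash, cell-bound radioactivity was counted. Means ± SEM of ≥3 separate experiments.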

[3] = Inhibitory effects on HIV-1 (Ba-L) replication was evaluated in MAGI-CCR5 cells; format: functional, cell-based; details: Homo sapiens
[4] = biological target: T2, C-C chemokine receptor type 4 (Homo sapiens, UniProt P51679); experiment: Inhibitory effect on the binding of [125I]TARC to C-C chemokine receptor type 4-expressing CHO cells; format: cell-based; how it was run: as §1
T2 sequence (P51679 whole entry): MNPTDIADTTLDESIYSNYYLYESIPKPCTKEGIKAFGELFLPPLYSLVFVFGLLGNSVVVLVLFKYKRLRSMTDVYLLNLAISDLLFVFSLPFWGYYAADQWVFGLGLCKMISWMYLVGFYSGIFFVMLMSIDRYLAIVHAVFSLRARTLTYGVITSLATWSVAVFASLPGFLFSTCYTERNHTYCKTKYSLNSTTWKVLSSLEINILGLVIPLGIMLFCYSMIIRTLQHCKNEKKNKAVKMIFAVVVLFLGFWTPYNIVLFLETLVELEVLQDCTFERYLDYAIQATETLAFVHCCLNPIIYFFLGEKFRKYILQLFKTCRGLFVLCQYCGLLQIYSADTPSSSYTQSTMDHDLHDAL

[5] = biological target: T3, C-C chemokine receptor type 3 (Homo sapiens, UniProt P51677); experiment: Inhibitory effect on the binding of [125I]- eotaxin to C-C chemokine receptor type 3- expressing CHO cells; format: cell-based; how it was run: as §1
T3 sequence (P51677 whole entry): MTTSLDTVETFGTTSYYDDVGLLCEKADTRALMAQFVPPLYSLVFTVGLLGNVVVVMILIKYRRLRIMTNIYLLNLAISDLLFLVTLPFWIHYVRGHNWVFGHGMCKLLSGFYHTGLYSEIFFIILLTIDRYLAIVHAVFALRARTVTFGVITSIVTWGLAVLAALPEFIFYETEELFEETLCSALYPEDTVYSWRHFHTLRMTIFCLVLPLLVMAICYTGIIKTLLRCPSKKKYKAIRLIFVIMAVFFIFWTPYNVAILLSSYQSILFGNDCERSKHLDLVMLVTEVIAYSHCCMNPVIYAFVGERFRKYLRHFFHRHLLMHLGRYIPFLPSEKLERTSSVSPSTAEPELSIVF

[6] = system: Human immunodeficiency virus 1; experiment: Inhibitory effects on HIV-1 (Ba-L) replication was evaluated in PBMCs; format: functional, organism-based
[7] = biological target: C-C chemokine receptor type 2 (Homo sapiens, UniProt P41597); experiment: Inhibitory effect on the binding of [125I]- MCP-1 to C-C chemokine receptor type 2-expressing CHO cells; format: cell-based
How it was run: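 CCR2b-expressing CHO cells (5 × 10⁴ cells/100 μL) cultured 24 h at 37 °C. Medium replaced with binding buffer: Ham's F-12, 20 mM Hepes, 0.5% BSA, pH 7.2. [125I]MCP-1 binding run at room temperature for 40 min with graded test-compound concentrations. Free ligand washed off with cold PBS; cell-associated radioactivity counted by scintillation.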

C-C chemokine receptor type 5, sequence (P51681 whole entry): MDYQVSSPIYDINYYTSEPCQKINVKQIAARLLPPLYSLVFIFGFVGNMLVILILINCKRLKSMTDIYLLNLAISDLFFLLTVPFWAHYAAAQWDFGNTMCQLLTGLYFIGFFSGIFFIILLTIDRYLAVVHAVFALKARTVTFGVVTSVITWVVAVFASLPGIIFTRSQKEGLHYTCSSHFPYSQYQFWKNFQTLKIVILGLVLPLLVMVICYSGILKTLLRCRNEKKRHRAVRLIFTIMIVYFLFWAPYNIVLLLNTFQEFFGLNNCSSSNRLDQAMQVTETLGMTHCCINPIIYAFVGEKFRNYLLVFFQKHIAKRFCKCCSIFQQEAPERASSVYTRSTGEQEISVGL
C-C chemokine receptor type 2, sequence (P41597 whole entry): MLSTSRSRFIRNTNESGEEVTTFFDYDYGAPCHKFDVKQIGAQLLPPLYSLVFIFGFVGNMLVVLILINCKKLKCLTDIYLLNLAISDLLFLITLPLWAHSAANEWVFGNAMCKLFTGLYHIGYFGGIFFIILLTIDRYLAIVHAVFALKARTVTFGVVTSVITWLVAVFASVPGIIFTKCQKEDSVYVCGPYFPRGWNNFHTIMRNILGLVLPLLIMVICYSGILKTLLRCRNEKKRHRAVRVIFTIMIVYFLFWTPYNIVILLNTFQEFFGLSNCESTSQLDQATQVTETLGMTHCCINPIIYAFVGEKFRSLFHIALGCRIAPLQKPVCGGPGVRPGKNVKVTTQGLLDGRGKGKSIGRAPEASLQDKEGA

Structure (SMILES) | IC50 [1] | other results
C[N+]1(Cc2ccc(NC(=O)C3=Cc4cc(-c5ccccc5)ccc4CC3)cc2)CCCCCC1 | 380 nM | 
CCOc1ccc(-c2ccc3c(c2)C=C(C(=O)Nc2ccc(C[N+](C)(C)C4CCOCC4)cc2)CCO3)cc1 | 1.8 nM | 
Cc1ccc(-c2ccc3c(c2)C=C(C(=O)Nc2ccc(C[N+](C)(C)C4CCOCC4)cc2)CCC3)cc1 [listing 1 of 2 here] | 1.8 nM | 
CC[N+](CC)(CC)Cc1ccc(NC(=O)C2=Cc3cc(-c4ccccc4)ccc3CC2)cc1 | 840 nM | 
C[N+]1(Cc2ccc(NC(=O)C3=Cc4cc(-c5ccccc5)ccc4CC3)cc2)CCOCC1 | 1200 nM | 
Cc1ccc(-c2ccc3c(c2)C=C(C(=O)Nc2ccc(C[N+](C)(C)C4CCOCC4)cc2)CCC3)cc1 [listing 2 of 2 here] | 1.4 nM | IC50 [2]: > 10000 nM; EC50 [3]: 1.2 nM; IC50 [4]: > 10000 nM; IC50 [5]: > 10000 nM; EC50 [6]: 3.7 nM; IC50 [7]: 27 nM
Cc1ccc(-c2cccc(/C=C/C(=O)Nc3ccc(C[N+]4(C)CCCCC4)cc3)c2)cc1 | 570 nM | 
C[N+](C)(Cc1ccc(NC(=O)C2=Cc3cc(-c4ccc(N5CCCC5)cc4)ccc3CCC2)cc1)C1CCOCC1 | 3.8 nM | 
C[N+](C)(Cc1ccc(NC(=O)C2=Cc3cc(-c4ccc(C(F)(F)F)cc4)ccc3OCC2)cc1)C1CCOCC1 | 1.5 nM | 
C[N+](C)(Cc1ccc(NC(=O)C2=Cc3cc(-c4ccc(N5CCCCC5)cc4)ccc3CCC2)cc1)C1CCOCC1 | 2.2 nM | 
C[N+]1(CCc2ccc(NC(=O)C3=Cc4cc(-c5ccccc5)ccc4CC3)cc2)CCCCC1 | 1100 nM | 
Cc1ccc(-c2ccc3c(c2)C=C(C(=O)Nc2ccc(C[N+](C)(C)C4CCC(=O)CC4)cc2)CCO3)cc1 | 4.5 nM | 
C[N+]1(Cc2ccc(NC(=O)C3=Cc4cc(-c5ccccc5)ccc4CC3)cc2)CCCC1 | 430 nM | 
Cc1cccc[n+]1Cc1ccc(NC(=O)C2=Cc3cc(-c4ccccc4)ccc3CC2)cc1 | 3200 nM | 
CCCC[P+](CCCC)(CCCC)Cc1ccc(NC(=O)/C=C/c2cccc(-c3ccc(C)cc3)c2)cc1 | 620 nM | 
Cc1ccc(-c2ccc3c(c2)C=C(C(=O)Nc2ccc(C[N+](C)(C)CCCO)cc2)CCO3)cc1 | 6.8 nM | 
CCC(CC)[N+](C)(C)Cc1ccc(NC(=O)C2=Cc3cc(-c4ccc(C)cc4)ccc3OCC2)cc1 | 3.3 nM | 

The next lines start with results.

IC50 [1] | Structure (SMILES) | other results
43 nM | Cc1ccc(-c2ccc3c(c2)C=C(C(=O)Nc2ccc(C[N+]4(C)CCCCC4)cc2)CCO3)cc1 | 
3.1 nM | Cc1ccc(-c2ccc3c(c2)C=C(C(=O)Nc2ccc(C[N+](C)(C)C4CCSCC4)cc2)CCO3)cc1 | 
390 nM | C[N+]1(Cc2ccc(NC(=O)C3=Cc4cc(-c5ccccc5)ccc4CC3)cc2)CCCCC1 | 
110 nM | Cc1ccc(-c2ccc3c(c2)C=C(C(=O)Nc2ccc(CC[N+]4(C)CCCCC4)cc2)CCO3)cc1 | 
660 nM | Cc1ccc(-c2ccc3c(c2)C=C(C(=O)Nc2ccc(C[N+]4(C)CCCCC4)cc2)CO3)cc1 | 
240 nM | Cc1ccc(-c2ccc3c(c2)C=C(C(=O)Nc2ccc(C[N+]4(C)CCCCC4)cc2)CC3)cc1 | 
1.4 nM | Cc1ccc(-c2ccc3c(c2)C=C(C(=O)Nc2ccc(C[N+](C)(C)C4CCOCC4)cc2)CCO3)cc1 | 
25 nM | Cc1ccc(-c2ccc3c(c2)C=C(C(=O)Nc2ccc(C[N+]4(C)CCCCC4)cc2)CCC3)cc1 | 
